Test results as given in article PMC11555253 (Scientific Reports, 2024).

Assays:
[1] = test system: Saccharomyces cerevisiae α-glucosidase; assay: α-Glucosidase inhibition assay; assay type: biochemical; conditions: IC50 compared with acarbose
α-glucosidase [2] = assay: Enzyme kinetic study; assay type: biochemical, Saccharomyces cerevisiae; conditions: Km increased, Vmax constant with rising inhibitor concentration
Method in brief: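 Yeast α-glucosidase (1 U/mL) was preincubated 15 min at 30 °C with test compound at 0, 12.5, 25 and 50 µM or 0, 15, 30 and 60 µM. p-Nitrophenyl α-D-glucopyranoside was then added at graded concentrations, and absorbance change at 405 nm was followed for 20 min. Double-reciprocal plots were made, and KI was taken from a replot of apparent Km versus inhibitor concentration.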

α-glucosidase [3] = assay: Fluorescence quenching measurements and thermodynamic analysis of binding; parameters: species or system Saccharomyces cerevisiae
Method in brief: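 α-Glucosidase (0.1 U/mL) was equilibrated 10 min with test compound at 0 to 1.0 µM. Emission was scanned from 300–450 nm with excitation at 280 nm in a 1.0 cm quartz cell, and enzyme-free compound background was subtracted. Spectra covered 20–60 °C. KA came from F0/(F0–F) versus total drug concentration at 20 °C and 60 °C, with binding-site number at 20 °C.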

| SMILES | times more potent than acarbose [1] [times] | inhibition mode (α-glucosidase [2]) | KA (binding constant) (α-glucosidase [3]; 20 °C) | KA (binding constant) (α-glucosidase [3]; 60 °C) |
| --- | --- | --- | --- | --- |
| COc1ccccc1NC(=O)Cn1cc(CSc2nc3ccccc3c3nc(-c4ccccc4)c(-c4ccccc4)n23)nn1 [19e, 2-(4-(((2,3-diphenylimidazo[1,2-c]quinazolin-5-yl)thio)methyl)-1H-1,2,3-triazol-1-yl)-N-(2-methoxyphenyl)acetamide] | 15 | competitive inhibition | 4.8 × 10 ^4 L mol^–1 s^–1 | 2.7 × 10 ^4 L mol^–1 s^–1 |
| COc1ccccc1NC(=O)Cn1cc(CSc2nc3ccccc3c3nc4ccccc4n23)nn1 [27e, 2-(4-((benzo[4,5]imidazo[1,2-c]quinazolin-6-ylthio)methyl)-1H-1,2,3-triazol-1-yl)-N-(2-methoxyphenyl)acetamide] | – | competitive inhibition | 6.8 × 10 ^4 L mol^–1 s^–1 | 5.0 × 10 ^4 L mol^–1 s^–1 |
